# Experimental data taken from ChEMBL document CHEMBL3804761, “Synthesis of a stable and orally bioavailable englerin analogue” (Bioorg Med Chem Lett, 2016).
# Experiments:
# Format in all cases: functional
# U-251 = assay: Growth inhibition of human U251 cells assessed as cell growth at 10 uM incubated for 48 hrs by sulforhodamine B assay relative to control; conditions: U-251, 48 h, read-out: Activity
# Summary of the method: (§1)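 NCI 60-cell line standard protocol, one-dose screen: single final concentration 10 µM, 2-day drug exposure, sulforhodamine B (SRB) endpoint; read-out is growth percent relative to untreated control.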
# SK-MEL-2 [1] = assay: Growth inhibition of human SK-MEL-2 cells assessed as cell growth at 10 uM incubated for 48 hrs by sulforhodamine B assay relative to control; conditions: SK-MEL-2, 48 h, read-out: Activity
# Summary of the method: (§2)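 Run in the standard NCI 60-cell-line screen. Cells were exposed to drug for two days, and the read-out was sulforhodamine B staining. Compound was tested at a single final concentration of 10 µM in every line, and results are reported as growth percent.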
# [2] = Growth inhibition of human OVCAR3 cells assessed as cell growth at 10 uM incubated for 48 hrs by sulforhodamine B assay relative to control; conditions: OVCAR-3, 48 h, read-out: Activity; summary of the method: as §2
# [3] = Growth inhibition of human SKOV3 cells assessed as cell growth at 10 uM incubated for 48 hrs by sulforhodamine B assay relative to control; conditions: SK-OV-3, 48 h, read-out: Activity; summary of the method: as §2
# A498 = assay: Growth inhibition of human A498 cells assessed as cell growth at 10 uM incubated for 48 hrs by sulforhodamine B assay relative to control; conditions: A498, 48 h, read-out: Activity
# [4] = Growth inhibition of human UO31 cells assessed as cell growth at 10 uM incubated for 48 hrs by sulforhodamine B assay relative to control; conditions: UO-31, 48 h, read-out: Activity; summary of the method: as §1
# [5] = Growth inhibition of human Hs 578T cells assessed as cell growth at 10 uM incubated for 48 hrs by sulforhodamine B assay relative to control; conditions: read-out: Activity
# MDA-MB-468 = assay: Growth inhibition of human MDA-MB-468 cells assessed as cell growth at 10 uM incubated for 48 hrs by sulforhodamine B assay relative to control; conditions: MDA-MB-468, 48 h, read-out: Activity; summary of the method: as §2
# NCI-H322M [6] = assay: Growth inhibition of human NCI-H322M cells incubated for 48 hrs by sulforhodamine B assay
# Summary of the method: (§3)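 NCI 60-cell-line panel, standard protocol. Cells exposed to compound for two days, growth read by sulforhodamine B staining. Tested at five 10-fold dilutions, top concentration 100 µM, to give dose-response curves.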
# [7] = Growth inhibition of human SF539 cells incubated for 48 hrs by sulforhodamine B assay; conditions: SF-539, 48 h; summary of the method: as §3
# M14 = assay: Growth inhibition of human M14 cells incubated for 48 hrs by sulforhodamine B assay; conditions: M14, 48 h; summary of the method: as §3
# SK-MEL-2 [8] = assay: Growth inhibition of human SK-MEL-2 cells incubated for 48 hrs by sulforhodamine B assay; conditions: SK-MEL-2, 48 h; summary of the method: as §3
# [9] = Growth inhibition of human UACC257 cells incubated for 48 hrs by sulforhodamine B assay; conditions: UACC-257, 48 h
# Summary of the method: (§4)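 Tested in the standard NCI 60-cell-line protocol with two-day drug exposure and a sulforhodamine B endpoint. Compounds were first screened at a single final concentration of 10 µM, reported as growth percent. They were then run as five 10-fold dilutions starting from a high concentration of 100 µM to give dose-response curves.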
# [10] = Growth inhibition of human IGROV1 cells incubated for 48 hrs by sulforhodamine B assay; conditions: IGROV-1, 48 h; summary of the method: as §3
# [11] = Growth inhibition of human OVCAR4 cells incubated for 48 hrs by sulforhodamine B assay; conditions: OVCAR-4, 48 h; summary of the method: as §3
# [12] = Growth inhibition of human SKOV3 cells incubated for 48 hrs by sulforhodamine B assay; conditions: SK-OV-3, 48 h; summary of the method: as §4
# [13] = Growth inhibition of human Caki1 cells incubated for 48 hrs by sulforhodamine B assay; conditions: CAKI-1, 48 h; summary of the method: as §3
# SN12C = assay: Growth inhibition of human SN12C cells incubated for 48 hrs by sulforhodamine B assay; summary of the method: as §4
# [14] = Growth inhibition of human PC3 cells incubated for 48 hrs by sulforhodamine B assay; conditions: PC-3, 48 h; summary of the method: as §3
# [15] = Growth inhibition of human DU145 cells incubated for 48 hrs by sulforhodamine B assay; conditions: DU-145, 48 h; summary of the method: as §3
# MCF7 = assay: Growth inhibition of human MCF7 cells incubated for 48 hrs by sulforhodamine B assay; conditions: MCF7, 48 h; summary of the method: as §3
# MDA-MB-231 = assay: Growth inhibition of human MDA-MB-231 cells incubated for 48 hrs by sulforhodamine B assay; conditions: MDA-MB-231, 48 h; summary of the method: as §3
# [16] = Growth inhibition of human Hs 578T cells incubated for 48 hrs by sulforhodamine B assay
# K562 = assay: Growth inhibition of human K562 cells assessed as cell growth at 10 uM incubated for 48 hrs by sulforhodamine B assay relative to control; conditions: K562, 48 h, read-out: Activity; summary of the method: as §2
# SR = assay: Growth inhibition of human SR cells assessed as cell growth at 10 uM incubated for 48 hrs by sulforhodamine B assay relative to control; conditions: read-out: Activity; summary of the method: as §2
# NCI-H322M [17] = assay: Growth inhibition of human NCI-H322M cells assessed as cell growth at 10 uM incubated for 48 hrs by sulforhodamine B assay relative to control; conditions: read-out: Activity; summary of the method: as §2
# [18] = Growth inhibition of human COLO205 cells assessed as cell growth at 10 uM incubated for 48 hrs by sulforhodamine B assay relative to control; conditions: COLO 205, 48 h, read-out: Activity; summary of the method: as §2
# [19] = Growth inhibition of human HCT15 cells assessed as cell growth at 10 uM incubated for 48 hrs by sulforhodamine B assay relative to control; conditions: HCT-15, 48 h, read-out: Activity; summary of the method: as §2
# [20] = Growth inhibition of human HCC2998 cells assessed as cell growth at 10 uM incubated for 48 hrs by sulforhodamine B assay relative to control; conditions: HCC 2998, 48 h, read-out: Activity
# Summary of the method: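 Single-dose screen in the NCI 60-cell-line panel at one final concentration of 10 µM. Two-day drug exposure with a sulforhodamine B endpoint. Values are growth percent for each cell line.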
# [21] = read-out: pLC50 (the source's name) (converted)
smiles,measurement,setting,value
CC(C)[C@@]12C[C@@H](NC(=O)CO)[C@@](C)(O1)[C@@H]1CC[C@@H](C)[C@H]1[C@@H]2OC(=O)/C=C/C1CCCCC1,growth at 10 µM,U-251,98.1%
same,growth at 10 µM,SK-MEL-2 [1],99.2%
same,growth at 10 µM,[2],110%
same,growth at 10 µM,[3],103%
same,growth at 10 µM,A498,41%
same,growth at 10 µM,[4],95.1%
same,growth at 10 µM,[5],73%
same,growth at 10 µM,MDA-MB-468,97.5%
same,GI50,NCI-H322M [6],> 44.7 µM
same,LC50,NCI-H322M [6],> 44.7 µM
same,TGI,NCI-H322M [6]; read-out: pTGI (converted),> 44.7 µM
same,GI50,[7],> 44.7 µM
same,LC50,[7],> 44.7 µM
same,TGI,[7]; read-out: pTGI (converted),> 44.7 µM
same,GI50,M14,> 44.7 µM
same,LC50,M14,> 44.7 µM
same,TGI,M14; read-out: pTGI (converted),> 44.7 µM
same,GI50,SK-MEL-2 [8],> 44.7 µM
same,LC50,SK-MEL-2 [8],> 44.7 µM
same,TGI,SK-MEL-2 [8]; read-out: pTGI (converted),> 44.7 µM
same,GI50,[9],> 44.7 µM
same,CC50,[9]; [21],> 44.7 µM
same,TGI,[9]; read-out: pTGI (converted),> 44.7 µM
same,GI50,[10],> 44.7 µM
same,CC50,[10]; [21],> 44.7 µM
same,TGI,[10]; read-out: pTGI (converted),> 44.7 µM
same,GI50,[11],> 44.7 µM
same,LC50 (concentration killing 50% of cells),[11],> 44.7 µM
same,TGI,[11]; read-out: pTGI (converted),> 44.7 µM
same,GI50,[12],> 44.7 µM
same,LC50,[12],> 44.7 µM
same,TGI,[12]; read-out: pTGI (converted),> 44.7 µM
same,GI50,[13],> 44.7 µM
same,LC50,[13],> 44.7 µM
same,TGI,[13]; read-out: pTGI (converted),> 44.7 µM
same,GI50,SN12C,> 44.7 µM
same,CC50,SN12C; [21],> 44.7 µM
same,TGI,SN12C; read-out: pTGI (converted),> 44.7 µM
same,GI50,[14],> 44.7 µM
same,CC50,[14]; [21],> 44.7 µM
same,TGI,[14]; read-out: pTGI (converted),> 44.7 µM
same,GI50,[15],> 44.7 µM
same,CC50,[15]; [21],> 44.7 µM
same,TGI,[15]; read-out: pTGI (converted),> 44.7 µM
same,GI50,MCF7,> 44.7 µM
same,CC50,MCF7; [21],> 44.7 µM
same,TGI,MCF7; read-out: pTGI (converted),> 44.7 µM
same,GI50,MDA-MB-231,> 44.7 µM
same,CC50,MDA-MB-231; [21],> 44.7 µM
same,TGI,MDA-MB-231; read-out: pTGI (converted),> 44.7 µM
same,GI50,[16]; read-out: GI50,6.17 µM
same,GI50,[16]; read-out: pGI50 (converted),6.17 µM
same,CC50,[16]; [21],> 44.7 µM
same,TGI,[16]; read-out: pTGI (converted),18.6 µM
same,growth at 10 µM,K562,96.5%
same,growth at 10 µM,SR,93.2%
same,growth at 10 µM,NCI-H322M [17],97.7%
same,growth at 10 µM,[18],113%
same,growth at 10 µM,[19],102%
CC(C)[C@@]12C[C@@H](NC(=O)CF)[C@@](C)(O1)[C@@H]1CC[C@@H](C)[C@H]1[C@@H]2OC(=O)/C=C/c1ccccc1,growth at 10 µM,U-251,106%
same,growth at 10 µM,SK-MEL-2 [1],117%
same,growth at 10 µM,[2],115%
same,growth at 10 µM,[3],91.3%
same,growth at 10 µM,A498,83%
same,growth at 10 µM,[4],91.1%
same,growth at 10 µM,[5],92.6%
same,growth at 10 µM,K562,106%
same,growth at 10 µM,SR,85.5%
same,growth at 10 µM,NCI-H322M [17],97.4%
same,growth at 10 µM,[18],103%
same,growth at 10 µM,[20],107%
same,growth at 10 µM,[19],103%
